B1: Osa-1-4 twister ribozyme (parent)
chain: CCGCCUAACACUGCCAAUGCCGGUCCCAAGCCCGGAUAAAAGUGGAGGGGGCGG

The variants in this data set derive from B1. The data set is described as follows: self-cleavage, relative activity (ratio to wild type); higher = more cleavage; co-transcriptional. In short, it runs like this:
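The 48 positions downstream of the cleavage site in a 54-nucleotide Oryza sativa twister ribozyme template were synthesised at 97 % wild-type base and 1 % of each other base. The template was transcribed in vitro at 37 °C for 2 h, with self-cleavage allowed during transcription. Reads with or without upstream sequence after deep sequencing marked cleavage status, and relative activity is fraction cleaved normalised to wild type.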
With U12G U18G, the self-cleavage is 0.59.

As to U12G U18C, the self-cleavage turned out to be 0.28.

With U12G U18A, the self-cleavage amounted to 0.39.

G13C G34C: the self-cleavage was determined as 0.02.

Regarding G13C G34U, the self-cleavage came to 0.03.

As to G13C G34A, the self-cleavage stood at 0.04.

As for G13A G48U, the self-cleavage amounted to 0.02.

Take G13A G48A: the self-cleavage worked out at 0.03.

Regarding G13A G48C, the self-cleavage was found to be 0.03.

As to G13U G44U, the self-cleavage stood at 0.04.

As for G13U G44A, the self-cleavage stood at 0.03.

G13U G44C: the self-cleavage was 0.03.

Take G13U G45C: the self-cleavage was 0.01.

For the variant G13U G45U, the self-cleavage was 0.02.

On to G13U G45A, for which the self-cleavage was determined as 0.02.

G13U G19C: the self-cleavage came to 0.01.

Consider G13U G19A, for which the self-cleavage was determined as 0.03.

Regarding G13U G19U, the self-cleavage came out at 0.04.

G13U G35A: the self-cleavage was determined as 0.03.

With G13U G35C, the self-cleavage was 0.03.

Regarding G13U G35U, the self-cleavage was determined as 0.03.

As to G13C G51U, the self-cleavage was 0.02.

For the variant G13C G51C, the self-cleavage stood at 0.01.

G13C G51A: the self-cleavage came to 0.02.

In the case of G13U G48A, the self-cleavage came out at 0.01.

Consider G13U G48U, for which the self-cleavage is 0.01.

Take G13U G48C: the self-cleavage worked out at 0.01.

Turning to U12A U37G, the self-cleavage was 1.

As to U12A U37C, the self-cleavage amounted to 1.

U12A U37A: the self-cleavage was 0.71.

For the variant G13A G44A, the self-cleavage turned out to be 0.05.

With G13A G44C, the self-cleavage is 0.08.

Turning to G13A G44U, the self-cleavage was determined as 0.07.

C14A G22C: the self-cleavage came to 0.02.

For C14A G22U, the self-cleavage turned out to be 0.05.

For the variant C14A G22A, the self-cleavage was 0.08.

With G13U U12G, the self-cleavage was 0.14.

With G13U U12C, the self-cleavage came to 0.05.

In the case of G13U U12A, the self-cleavage amounted to 0.02.

With G13C G35C, the self-cleavage was determined as 0.02.

As for G13C G35U, the self-cleavage worked out at 0.04.

G13C G35A: the self-cleavage was 0.02.

Regarding C14A U12C, the self-cleavage is 0.05.

As for C14A U12G, the self-cleavage was found to be 0.06.

With C14A U12A, the self-cleavage was 0.08.

C14A C21G: the self-cleavage is 0.03.

Consider C14A C21U, for which the self-cleavage amounted to 0.09.

As to C14A C21A, the self-cleavage was 0.08.

Take G13U G30U: the self-cleavage worked out at 0.01.

Regarding G13U G30C, the self-cleavage is 0.01.

Turning to G13U G30A, the self-cleavage worked out at 0.01.

As for G13A G45A, the self-cleavage is 0.03.

Regarding G13A G45C, the self-cleavage is 0.02.

With G13A G45U, the self-cleavage was 0.02.

For the variant G13A U37C, the self-cleavage is 0.12.

Turning to G13A U37A, the self-cleavage stood at 0.13.

As to G13A U37G, the self-cleavage was 0.17.

For U12A U24A, the self-cleavage was 0.07.

Take U12A U24G: the self-cleavage was found to be 0.03.

As to U12A U24C, the self-cleavage worked out at 0.08.

In the case of C14A U37C, the self-cleavage came to 0.12.

Regarding C14A U37A, the self-cleavage was found to be 0.07.

For C14A U37G, the self-cleavage is 0.15.

Take G13A G42A: the self-cleavage was determined as 0.05.

On to G13A G42C, for which the self-cleavage was determined as 0.04.

On to G13A G42U, for which the self-cleavage was determined as 0.02.

As to G13A U43A, the self-cleavage was 0.05.

For the variant G13A U43C, the self-cleavage worked out at 0.05.

Consider G13A U43G, for which the self-cleavage amounted to 0.04.

Consider G13C G47A, for which the self-cleavage was determined as 0.02.

Consider G13C G47U, for which the self-cleavage is 0.02.

On to G13C G47C, for which the self-cleavage came to 0.01.

As to G13A U18G, the self-cleavage is 0.24.

G13A U18C: the self-cleavage is 0.1.

As to G13A U18A, the self-cleavage is 0.09.

U12G U37C: the self-cleavage is 0.55.

As to U12G U37A, the self-cleavage was 0.6.

Regarding U12G U37G, the self-cleavage is 0.52.

Turning to G13A U12A, the self-cleavage was determined as 0.07.

In the case of G13A U12G, the self-cleavage came out at 0.09.

For the variant G13A U12C, the self-cleavage worked out at 0.04.

Turning to G13U U24A, the self-cleavage came to 0.01.

G13U U24C: the self-cleavage was determined as 0.03.

As to G13U U24G, the self-cleavage stood at 0.02.

Turning to C14G C9G, the self-cleavage worked out at 0.16.

With C14G C9U, the self-cleavage was determined as 0.08.

Turning to C14G C9A, the self-cleavage came to 0.04.

G13C G42U: the self-cleavage was 0.01.

Consider G13C G42C, for which the self-cleavage turned out to be 0.02.

As for G13C G42A, the self-cleavage amounted to 0.03.

In the case of C14A G48A, the self-cleavage was determined as 0.02.

With C14A G48C, the self-cleavage stood at 0.02.

Regarding C14A G48U, the self-cleavage was found to be 0.02.

As for G13C G48A, the self-cleavage was found to be 0.01.

Take G13C G48U: the self-cleavage amounted to 0.01.

As to G13C G48C, the self-cleavage worked out at 0.02.

In the case of G13A G54C, the self-cleavage was found to be 0.06.

As to G13A G54A, the self-cleavage came out at 0.07.

Consider G13A G54U, for which the self-cleavage came to 0.2.

With C14G C15G, the self-cleavage worked out at 0.22.

On to C14G C15A, for which the self-cleavage amounted to 0.06.

As to G13U G53U, the self-cleavage worked out at 0.02.

Take G13U G53A: the self-cleavage came to 0.03.

Take G13U G53C: the self-cleavage is 0.01.

In the case of G13A G47U, the self-cleavage is 0.03.

Take G13A G47A: the self-cleavage came to 0.04.

For the variant G13A G47C, the self-cleavage is 0.03.

In the case of G13A G50C, the self-cleavage is 0.06.

Take G13A G50U: the self-cleavage is 0.08.

In the case of G13A G50A, the self-cleavage was determined as 0.14.

As to G13C U12G, the self-cleavage amounted to 0.56.

As for G13C U12A, the self-cleavage came to 0.03.

For the variant G13C U12C, the self-cleavage was determined as 0.03.

Take G13C G53C: the self-cleavage is 0.01.

Consider G13C G53A, for which the self-cleavage stood at 0.02.

With G13C G53U, the self-cleavage amounted to 0.02.

For the variant G13C G22C, the self-cleavage stood at 0.01.

For the variant G13C G22U, the self-cleavage was 0.02.

For G13C G22A, the self-cleavage worked out at 0.03.

For C14A G53U, the self-cleavage worked out at 0.05.

As to C14A G53A, the self-cleavage is 0.06.

Regarding C14A G53C, the self-cleavage stood at 0.02.

For the variant G13U G47A, the self-cleavage came out at 0.02.

As for G13U G47U, the self-cleavage is 0.02.

Take G13U G47C: the self-cleavage turned out to be 0.01.

On to G13A U24G, for which the self-cleavage was 0.01.

As to G13A U24C, the self-cleavage was determined as 0.04.

As for G13A U24A, the self-cleavage was determined as 0.05.

As to G13U G54C, the self-cleavage amounted to 0.02.

On to G13U G54A, for which the self-cleavage was 0.03.

Regarding G13U G54U, the self-cleavage came to 0.04.

In the case of U12C U43G, the self-cleavage is 0.09.

With U12C U43A, the self-cleavage stood at 0.11.

U12C U43C: the self-cleavage was 0.08.

With G13C G30A, the self-cleavage came out at 0.01.

G13C G30U: the self-cleavage was found to be 0.01.

In the case of G13C G30C, the self-cleavage worked out at 0.02.

G13A G51C: the self-cleavage stood at 0.02.

With G13A G51U, the self-cleavage was found to be 0.04.

Take G13A G51A: the self-cleavage is 0.05.

With G13A G19A, the self-cleavage was 0.08.

As to G13A G19C, the self-cleavage is 0.03.

Take G13A G19U: the self-cleavage came to 0.04.

As for C14A G34C, the self-cleavage was found to be 0.05.

C14A G34A: the self-cleavage turned out to be 0.07.

Regarding C14A G34U, the self-cleavage stood at 0.05.

As to C14A G23C, the self-cleavage was 0.02.

With C14A G23U, the self-cleavage is 0.02.

As for C14A G23A, the self-cleavage is 0.05.

For the variant C14A C26U, the self-cleavage turned out to be 0.05.

Take C14A C26G: the self-cleavage stood at 0.02.

For the variant C14A C26A, the self-cleavage was 0.05.

As to G13C U24G, the self-cleavage is 0.01.

G13C U24C: the self-cleavage was 0.03.

Consider G13C U24A, for which the self-cleavage turned out to be 0.02.

For the variant C14A G54A, the self-cleavage stood at 0.1.

C14A G54C: the self-cleavage amounted to 0.06.

C14A G54U: the self-cleavage was found to be 0.22.

As to U12C U24C, the self-cleavage is 0.06.

On to U12C U24A, for which the self-cleavage came out at 0.05.

For U12C U24G, the self-cleavage amounted to 0.03.

In the case of C14A U43G, the self-cleavage turned out to be 0.07.

Turning to C14A U43C, the self-cleavage came out at 0.06.

C14A U43A: the self-cleavage was 0.06.

G13C G54U: the self-cleavage stood at 0.04.

Take G13C G54C: the self-cleavage is 0.02.

For G13C G54A, the self-cleavage stood at 0.03.

The record behind these values is the RNAGym collection of RNA variant scans (doi:10.1002/anie.201605470).
